A short description of series [1]: folding enthalpy; higher = less favourable; fluorescence melt of hairpins on a sequencing array, two-state fit. The note with it: sodium 0.088 M. The method in brief: (§1)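 Melting temperature and folding enthalpy were obtained by bootstrapped two-state fitting. Fits used Cy3 fluorescence of library hairpins with annealed Cy3 and quencher oligos on a sequenced MiSeq flow cell, imaged in 50 mM Na-HEPES pH 8.0, 25 mM NaCl in 2.5 °C steps up to 60 °C and normalised to pre-quench Cy3 and control constructs. Four replicates were combined by inverse-variance weighting, and fitted temperatures were raised by 9.35 °C to match UV melts.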

The nature of series [2]: melting temperature; fluorescence melt of hairpins on a sequencing array, two-state fit, raised by 9.35 °C to match UV melts. The note with it: sodium 0.088 M. The method in brief: as §1

For the sequence GCTACCGGAAACGACAGC (((..((....))..))), in series [1], the folding enthalpy is -15.8 kcal/mol. For the same sequence, the Tm in series [2] is 27.5 °C.
The corresponding values for GCTACCTCGAAAGAGAGC (((..(((....)))))) are -16.3 kcal/mol and 30.1 °C.
The corresponding values for GCTACGCGAAAGCAGAGC (((..((....))..))) are -18.7 kcal/mol and 48.4 °C.
As for GCTACGCGAAAGCCCAGC (((..((....))..))), in series [1], the folding enthalpy was -6.89 kcal/mol. For the same sequence, the Tm in series [2] is 33.3 °C.
The corresponding values for GCTACGCGAAAGCCTGGC ((.(.((....)).).)) are -13.4 kcal/mol and 34.4 °C.
On the same counts, the results for GCTACGCGAAAGCGAGGC ((..(((....)))..)) are -15.1 kcal/mol and 53.3 °C.
The corresponding values for GCTACGCGAAAGCGATGC ((..(((....)))..)) are -18.3 kcal/mol and 50 °C.
Turning to GCTACGCGAAAGCGCGGC ((..(((....)))..)), the folding enthalpy in series [1] is -16.1 kcal/mol. Further, the Tm in series [2] came to 51 °C.
The corresponding values for GCTACGCGAAAGCGCTGC ((..(((....)))..)) are -15.2 kcal/mol and 43.5 °C.
With GCTACGGGAAACCACAGC (((..((....))..))), the folding enthalpy in series [1] was -21.4 kcal/mol. Besides, the Tm in series [2] was 36 °C.
On the same counts, the results for GCTACTGGAAACAGTGGC ((.((((....)))).)) are -38.3 kcal/mol and 51.7 °C.
The corresponding values for GCTAGACCGAAAGGTAGC (((..(((....)))))) are -19.2 kcal/mol and 44.1 °C.
The corresponding values for GCTAGACGAAAGTCCAGC (((.(((....))).))) are -24.9 kcal/mol and 47.6 °C.
For the sequence GCTAGAGGAAACCCTAGC (((((.(....).))))), the folding enthalpy in series [1] is -31.2 kcal/mol. The Tm in series [2] amounted to 41.4 °C.
The corresponding values for GCTAGCCGAAAGGCGAGC (((.(((....))).))) are -30.9 kcal/mol and 67.2 °C.
The corresponding values for GCTAGCGAAAGCTAGAGC ((((((....)))..))) are -13.2 kcal/mol and 55 °C.
On to GCTAGCGAAAGCTCAGC ((((((....))).))), for which the folding enthalpy in series [1] was -19.6 kcal/mol. In addition, in series [2], the Tm turned out to be 48.9 °C.
The corresponding values for GCTAGCGAAAGCTTAGC ((((((....))).))) are -22.1 kcal/mol and 52.5 °C.
The corresponding values for GCTAGCGGAAACGCTGGC ((.((((....)))).)) are -33.3 kcal/mol and 60.3 °C.
On the same counts, the results for GCTAGGCGAAAGCCAGC (((.(((....)))))) are -21.7 kcal/mol and 62.9 °C.
For the sequence GCTAGGCGAAAGCCATGC ((..(((....)))..)), the folding enthalpy in series [1] was -17.7 kcal/mol. In addition, the Tm in series [2] was 53.5 °C.
Take GCTAGGCGAAAGCGGAGC (((..((....))..))): the folding enthalpy in series [1] is -20.1 kcal/mol. For the same sequence, the Tm in series [2] was found to be 42.4 °C.
The corresponding values for GCTAGGCGAAAGCTGAGC (((..((....))..))) are -18.2 kcal/mol and 53.6 °C.
On the same counts, the results for GCTAGGGGAAACCTTGGC ((.(.((....)).).)) are -23.8 kcal/mol and 34.4 °C.
On the same counts, the results for GCTAGGGGAAACTCTAGC (((((.(....).))))) are -34.8 kcal/mol and 47.7 °C.
For the sequence GCTAGTGGAAACACTAAC (.(((((....))))).), the folding enthalpy in series [1] is -15.2 kcal/mol. The Tm in series [2] was found to be 32.5 °C.
On the same counts, the results for GCTAGTGGAAACACTAGC (((((((....))))))) are -47.7 kcal/mol and 61.9 °C.
On the same counts, the results for GCTAGTGGAAACACTGGC ((.((((....)))).)) are -32.2 kcal/mol and 51.7 °C.
The corresponding values for GCTAGTGGAAACGCTAGC (((((.(....).))))) are -40.4 kcal/mol and 52.3 °C.
With GCTAGTGGAAACGTTAGC ((((..(....)..)))), the folding enthalpy in series [1] was -20.1 kcal/mol. Also, in series [2], the Tm came out at 36.4 °C.
The corresponding values for GCTATCCCGAAAGGGAGC (((..(((....)))))) are -11.7 kcal/mol and 38.9 °C.
On the same counts, the results for GCTATCCGAAAGGAGAGC (((.(((....))).))) are -38.9 kcal/mol and 58.6 °C.
On the same counts, the results for GCTATCGAAAGATATAGC ((((((....)))..))) are -25.1 kcal/mol and 36.1 °C.
Take GCTATCGAAAGATCTAGC ((((((....)))..))): in series [1], the folding enthalpy was -11.8 kcal/mol. For the same sequence, in series [2], the Tm was 26.1 °C.
On to GCTATCGAAAGATGCAGC ((((((....)))..))), for which the folding enthalpy in series [1] was -18.3 kcal/mol. For the same sequence, the Tm in series [2] was determined as 35.8 °C.
Turning to GCTATCGAAAGATGTAGC ((((((....)))..))), the folding enthalpy in series [1] was -28.9 kcal/mol. Moreover, the Tm in series [2] was found to be 36.9 °C.
The corresponding values for GCTATCGAAAGATTAGC ((((((....))).))) are -26.1 kcal/mol and 42.7 °C.
The corresponding values for GCTATCGGAAACGACAGC (((.(((....))).))) are -30.9 kcal/mol and 43.8 °C.
On the same counts, the results for GCTATCGGAAACGGTAGC ((((.((....)).)))) are -38 kcal/mol and 51.8 °C.
Consider GCTATGAAAATAGC (((((....))))), for which the folding enthalpy in series [1] was -23.4 kcal/mol. In series [2], the Tm stood at 47.9 °C.
On to GCTATGACGAAAGTCAGC (((..(((....)))))), for which the folding enthalpy in series [1] is -13.2 kcal/mol. The Tm in series [2] is 42 °C.
The corresponding values for GCTATGCGAAAGCACGGC ((..(((....)))..)) are -17.7 kcal/mol and 41.4 °C.
For the sequence GCTATGCGAAAGCAGAGC (((.(((....))).))), the folding enthalpy in series [1] was -49 kcal/mol. For the same sequence, the Tm in series [2] amounted to 60.6 °C.
On the same counts, the results for GCTATGCGAAAGCCCAGC (((..((....))..))) are -11.6 kcal/mol and 29 °C.
The corresponding values for GCTATGCGAAAGCCGAGC (((..((....))..))) are -19 kcal/mol and 39.4 °C.
On the same counts, the results for GCTATGCGAAAGCGAAGC (((..((....))..))) are -16.4 kcal/mol and 44.2 °C.
Regarding GCTATGCGAAAGCTAAGC (((..((....))..))), the folding enthalpy in series [1] was -17.2 kcal/mol. In addition, in series [2], the Tm came out at 47.6 °C.
On the same counts, the results for GCTATGCGAAAGCTTTGC ((.(.((....)).).)) are -18.2 kcal/mol and 43.4 °C.
On the same counts, the results for GCTATGGGAAACCATAGC (((((((....))))))) are -40.7 kcal/mol and 61.4 °C.
On the same counts, the results for GCTATTCCGAAAGGAAGC (((..(((....)))))) are -14.7 kcal/mol and 32.9 °C.
In the case of GCTCACGAAAGTGGAAGC ((((((....)))..))), the folding enthalpy in series [1] is -20.9 kcal/mol. For the same sequence, in series [2], the Tm stood at 45.4 °C.
Take GCTCACGAAAGTGGCAGC ((((((....)))..))): the folding enthalpy in series [1] is -14.7 kcal/mol. The Tm in series [2] was determined as 44.6 °C.
As for GCTCACGAAAGTGTTAGC ((((((....)))..))), in series [1], the folding enthalpy was -21.6 kcal/mol. Moreover, in series [2], the Tm was 40.8 °C.
Turning to GCTCACGGAAACATGAGC (((((.(....).))))), in series [1], the folding enthalpy was -34.6 kcal/mol. In series [2], the Tm came out at 44.9 °C.
On the same counts, the results for GCTCAGCGAAAGCAAAGC (((..((....))..))) are -13.6 kcal/mol and 38.4 °C.
For GCTCAGCGAAAGCAGGGC ((.(.((....)).).)), the folding enthalpy in series [1] was -19 kcal/mol. The Tm in series [2] came out at 51.9 °C.
For GCTCAGCGAAAGCCAAGC (((..((....))..))), in series [1], the folding enthalpy is -16.4 kcal/mol. Further, the Tm in series [2] stood at 41 °C.
The corresponding values for GCTCAGCGAAAGCCCAGC (((..((....))..))) are -12.1 kcal/mol and 37.2 °C.
The corresponding values for GCTCAGCGAAAGCCGTGC ((.(.((....)).).)) are -12.3 kcal/mol and 42.4 °C.
On to GCTCAGCGAAAGCCTAGC (((..((....))..))), for which the folding enthalpy in series [1] was -19.7 kcal/mol. In addition, the Tm in series [2] worked out at 36.1 °C.
For the sequence GCTCAGCGAAAGCTCTGC ((..(((....)))..)), the folding enthalpy in series [1] was -13.4 kcal/mol. In series [2], the Tm is 28.8 °C.
GCTCAGCGAAAGCTTAGC (((.(((....))).))): the folding enthalpy in series [1] was -44.9 kcal/mol. Also, the Tm in series [2] was determined as 49.4 °C.
The corresponding values for GCTCAGCGAAAGCTTCGC ((..(((....)))..)) are -12.6 kcal/mol and 40 °C.
The corresponding values for GCTCAGCGAAAGCTTTGC ((..(((....)))..)) are -14.4 kcal/mol and 38.6 °C.
Consider GCTCAGGAAACTGAGC ((((((....)))))), for which the folding enthalpy in series [1] was -42.4 kcal/mol. For the same sequence, the Tm in series [2] came out at 64.7 °C.
As for GCTCAGGGAAACCTGAGC (((((((....))))))), the folding enthalpy in series [1] is -44.7 kcal/mol. Also, in series [2], the Tm is 68.3 °C.
The corresponding values for GCTCATGGAAACGTGAGC (((((.(....).))))) are -47.5 kcal/mol and 53.4 °C.
On the same counts, the results for GCTCCAACGAAAGTTAGC (((..(((....)))))) are -11.8 kcal/mol and 27.9 °C.
As to GCTCCACGAAAGTGAGC (((.(((....)))))), the folding enthalpy in series [1] is -26.2 kcal/mol. In addition, the Tm in series [2] is 54 °C.
With GCTCCACGAAAGTGCAGC (((.(((....))).))), in series [1], the folding enthalpy was -22.1 kcal/mol. Further, in series [2], the Tm came out at 46.2 °C.
On the same counts, the results for GCTCCCACGAAAGTGAGC (((..(((....)))))) are -17.1 kcal/mol and 40.2 °C.
On the same counts, the results for GCTCCCGAAAGGGAAAGC ((((((....)))..))) are -16.6 kcal/mol and 51.7 °C.
On the same counts, the results for GCTCCCGAAAGGGCGAGC ((((((....)))..))) are -16.3 kcal/mol and 47.9 °C.

Source of the values: the array DNA melting data of Ke et al. (doi:10.1101/2024.01.08.574731).
